Assay results reported in ChEMBL document CHEMBL4706631, “Potent and Selective Mitogen-Activated Protein Kinase Kinase 1/2 (MEK1/2) Heterobifunctional Small-molecule Degraders” (J Med Chem, 2020).
Active and inactive are the calls of the source. No cut-off for these calls is given here.

Test system: HT-29
Assay: Inhibition of ERK phosphorylation in human HT-29 cells at 0.3 to 3 uM incubated for 24 hrs by Western blot analysis
Assay type: cell-based
Settings: dose 0.3-3 µM

SMILES	inhibition
Cc1ncsc1-c1ccc([C@H](C)NC(=O)[C@H]2C[C@H](O)CN2C(=O)[C@@H](NC(=O)CCCCCCCCCCN(C)CCCONC(=O)c2ccc(F)c(F)c2Nc2ccc(I)cc2F)C(C)(C)C)cc1	inactive

Test system: NCI-H3122
Assay: Antiproliferative activity against human NCI-H3122 cells at 0.014 to 3.33 uM incubated for 3 days by WST8 assay
Assay type: functional, cell-based
Settings: dose 0.014-3.33 µM, time 3.0 day
How it was run: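 NCI-H3122 cells were exposed to serial compound dilutions for 3 days, with WST-8 live-cell readout. Each concentration was run in triplicate. Student's t-test per concentration versus DMSO.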

SMILES	Activity
Cc1ncsc1-c1ccc([C@H](C)NC(=O)[C@H]2C[C@H](O)CN2C(=O)[C@@H](NC(=O)CCCCCCCCCCN(C)CCCONC(=O)c2ccc(F)c(F)c2Nc2ccc(I)cc2F)C(C)(C)C)cc1	inactive

Test system: NCI-H3122
Assay: Inhibition of ERK phosphorylation in human NCI-H3122 cells at 0.3 to 3 uM and incubated for 24 hrs by Western blot analysis
Assay type: cell-based
Settings: dose 0.3-3 µM
How it was run: (§1)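 H3122 and SU-DHL-1 cells were treated with compounds, and MEK1/2, pMEK and pERK were assessed by Western blot of lysates.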

SMILES	inhibition
Cc1ncsc1-c1ccc([C@H](C)NC(=O)[C@H]2C[C@H](O)CN2C(=O)[C@@H](NC(=O)CCCCCCCCCCN(C)CCCONC(=O)c2ccc(F)c(F)c2Nc2ccc(I)cc2F)C(C)(C)C)cc1	inactive

Test system: HT-29
Assay: Inhibition of colony formation in human HT-29 cells at 10 to 100 nM incubated for 10 days by crystal violet staining based assay
Assay type: functional, cell-based
Settings: dose 10-100 nM, time 10.0 day
How it was run: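 HT-29 clonogenic assay: cells were exposed to compounds for 10 days, then fixed and stained with crystal violet. Two independent experiments.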

SMILES	inhibition
Cc1ncsc1-c1ccc([C@H](C)NC(=O)[C@H]2C[C@H](O)CN2C(=O)[C@@H](NC(=O)CCCCCCCCCCN(C)CCCONC(=O)c2ccc(F)c(F)c2Nc2ccc(I)cc2F)C(C)(C)C)cc1	inactive

Test system: SU-DHL-1
Assay: Inhibition of ERK phosphorylation in human SU-DHL-1 cells at 0.3 to 3 uM and incubated for 24 hrs by Western blot analysis
Assay type: cell-based
Settings: dose 0.3-3 µM
How it was run: as §1

SMILES	inhibition
Cc1ncsc1-c1ccc([C@H](C)NC(=O)[C@H]2C[C@H](O)CN2C(=O)[C@@H](NC(=O)CCCCCCCCCCN(C)CCCONC(=O)c2ccc(F)c(F)c2Nc2ccc(I)cc2F)C(C)(C)C)cc1	inactive

Test system: HT-29
Assay: Antiproliferative activity against human HT-29 cells incubated for 3 days by WST8 assay
Assay type: functional
Settings: HT-29, 72 h, time 3 day

SMILES	GI50 [nM]
O=C1CCC(N2C(=O)c3cccc(NCCCNCCCONC(=O)c4ccc(F)c(F)c4Nc4ccc(I)cc4F)c3C2=O)C(=O)N1 (stereo not given)	1100
O=C1CCC(N2C(=O)c3cccc(NCCCCCCCNCCCONC(=O)c4ccc(F)c(F)c4Nc4ccc(I)cc4F)c3C2=O)C(=O)N1 (stereo not given)	4500
O=C1CCC(N2C(=O)c3cccc(NCCNCCCONC(=O)c4ccc(F)c(F)c4Nc4ccc(I)cc4F)c3C2=O)C(=O)N1 (stereo not given)	400
O=C1CCC(N2C(=O)c3cccc(NCCOCCOCCOCCNCCCONC(=O)c4ccc(F)c(F)c4Nc4ccc(I)cc4F)c3C2=O)C(=O)N1 (stereo not given)	800
Cc1ncsc1-c1ccc(CNC(=O)[C@@H]2C[C@@H](O)CN2C(=O)[C@@H](NC(=O)CCOCCNCCCONC(=O)c2ccc(F)c(F)c2Nc2ccc(I)cc2F)C(C)(C)C)cc1	4800
Cc1ncsc1-c1ccc(CNC(=O)[C@@H]2C[C@@H](O)CN2C(=O)[C@@H](NC(=O)CCCCCCCCCNCCCONC(=O)c2ccc(F)c(F)c2Nc2ccc(I)cc2F)C(C)(C)C)cc1	500
O=C1CCC(N2C(=O)c3ccc(NCCCCCCNCCCONC(=O)c4ccc(F)c(F)c4Nc4ccc(I)cc4F)cc3C2=O)C(=O)N1 (stereo not given)	1100
Cc1ncsc1-c1ccc([C@H](C)NC(=O)[C@@H]2C[C@@H](O)CN2C(=O)[C@@H](NC(=O)CCCCCCCCCCNCCCCONC(=O)c2ccc(F)c(F)c2Nc2ccc(I)cc2F)C(C)(C)C)cc1	43
O=C1CCC(N2C(=O)c3cccc(NCCCCCNCCCONC(=O)c4ccc(F)c(F)c4Nc4ccc(I)cc4F)c3C2=O)C(=O)N1 (stereo not given)	1800
Cc1ncsc1-c1ccc(CNC(=O)[C@@H]2C[C@@H](O)CN2C(=O)[C@@H](NC(=O)CCCNCCCONC(=O)c2ccc(F)c(F)c2Nc2ccc(I)cc2F)C(C)(C)C)cc1	3100
O=C1CCC(N2C(=O)c3cccc(NCCCCCCCCNCCCONC(=O)c4ccc(F)c(F)c4Nc4ccc(I)cc4F)c3C2=O)C(=O)N1 (stereo not given)	3500
Cc1ncsc1-c1ccc(CNC(=O)[C@@H]2C[C@@H](O)CN2C(=O)[C@@H](NC(=O)CCOCCOCCOCCOCCNCCCONC(=O)c2ccc(F)c(F)c2Nc2ccc(I)cc2F)C(C)(C)C)cc1	1700
Cc1ncsc1-c1ccc(CNC(=O)[C@@H]2C[C@@H](O)CN2C(=O)[C@@H](NC(=O)CCCCCCCNCCCONC(=O)c2ccc(F)c(F)c2Nc2ccc(I)cc2F)C(C)(C)C)cc1	500
O=C1CCC(N2C(=O)c3ccc(NCCOCCNCCCONC(=O)c4ccc(F)c(F)c4Nc4ccc(I)cc4F)cc3C2=O)C(=O)N1 (stereo not given)	1400
CCCS(=O)(=O)Nc1ccc(F)c(C(=O)c2c[nH]c3ncc(-c4ccc(Cl)cc4)cc23)c1F [VEMURAFENIB]	100
Cc1ncsc1-c1ccc(CNC(=O)[C@@H]2C[C@@H](O)CN2C(=O)[C@@H](NC(=O)COCCNCCCONC(=O)c2ccc(F)c(F)c2Nc2ccc(I)cc2F)C(C)(C)C)cc1	4000
Cc1ncsc1-c1ccc(CNC(=O)[C@@H]2C[C@@H](O)CN2C(=O)[C@@H](NC(=O)CCCCCCCCNCCCONC(=O)c2ccc(F)c(F)c2Nc2ccc(I)cc2F)C(C)(C)C)cc1	600
Cc1ncsc1-c1ccc(CNC(=O)[C@@H]2C[C@@H](O)CN2C(=O)[C@@H](NC(=O)COCCOCCNCCCONC(=O)c2ccc(F)c(F)c2Nc2ccc(I)cc2F)C(C)(C)C)cc1	1600
O=C1CCC(N2C(=O)c3ccc(NCCCCCNCCCONC(=O)c4ccc(F)c(F)c4Nc4ccc(I)cc4F)cc3C2=O)C(=O)N1 (stereo not given)	500
Cc1ncsc1-c1ccc([C@H](C)NC(=O)[C@@H]2C[C@@H](O)CN2C(=O)[C@@H](NC(=O)CCCCCCCCCNCCCCONC(=O)c2ccc(F)c(F)c2Nc2ccc(I)cc2F)C(C)(C)C)cc1	55
O=C1CCC(N2C(=O)c3ccc(NCCCCNCCCONC(=O)c4ccc(F)c(F)c4Nc4ccc(I)cc4F)cc3C2=O)C(=O)N1 (stereo not given)	1000
O=C1CCC(N2C(=O)c3ccc(NCCCCCCCNCCCONC(=O)c4ccc(F)c(F)c4Nc4ccc(I)cc4F)cc3C2=O)C(=O)N1 (stereo not given)	500
O=C1CCC(N2C(=O)c3cccc(NCCOCCOCCNCCCONC(=O)c4ccc(F)c(F)c4Nc4ccc(I)cc4F)c3C2=O)C(=O)N1 (stereo not given)	1300

SMILES	GI50 [nM]
Cc1ncsc1-c1ccc(CNC(=O)[C@@H]2C[C@@H](O)CN2C(=O)[C@@H](NC(=O)CCOCCOCCOCCNCCCONC(=O)c2ccc(F)c(F)c2Nc2ccc(I)cc2F)C(C)(C)C)cc1	3300
O=C1CCC(N2C(=O)c3cccc(NCCOCCNCCCONC(=O)c4ccc(F)c(F)c4Nc4ccc(I)cc4F)c3C2=O)C(=O)N1 (stereo not given)	1200
O=C1CCC(N2C(=O)c3ccc(NCCCCCCCCNCCCONC(=O)c4ccc(F)c(F)c4Nc4ccc(I)cc4F)cc3C2=O)C(=O)N1 (stereo not given)	300
Cc1ncsc1-c1ccc(CNC(=O)[C@@H]2C[C@@H](O)CN2C(=O)[C@@H](NC(=O)CCNCCCONC(=O)c2ccc(F)c(F)c2Nc2ccc(I)cc2F)C(C)(C)C)cc1	5000
O=C1CCC(N2C(=O)c3ccc(NCCCNCCCONC(=O)c4ccc(F)c(F)c4Nc4ccc(I)cc4F)cc3C2=O)C(=O)N1 (stereo not given)	500
O=C1CCC(N2C(=O)c3ccc(NCCOCCOCCOCCOCCNCCCONC(=O)c4ccc(F)c(F)c4Nc4ccc(I)cc4F)cc3C2=O)C(=O)N1 (stereo not given)	500
Cc1ncsc1-c1ccc([C@H](C)NC(=O)[C@@H]2C[C@@H](O)CN2C(=O)[C@@H](NC(=O)CCCCCCCCCCCNCCCONC(=O)c2ccc(F)c(F)c2Nc2ccc(I)cc2F)C(C)(C)C)cc1	99
Cc1ncsc1-c1ccc(CNC(=O)[C@@H]2C[C@@H](O)CN2C(=O)[C@@H](NC(=O)CCCCCCCCCCNCCCONC(=O)c2ccc(F)c(F)c2Nc2ccc(I)cc2F)C(C)(C)C)cc1	400
Cc1ncsc1-c1ccc(CNC(=O)[C@@H]2C[C@@H](O)CN2C(=O)[C@@H](NC(=O)CNCCCONC(=O)c2ccc(F)c(F)c2Nc2ccc(I)cc2F)C(C)(C)C)cc1	1800
FC(F)c1nc2ccccc2n1-c1nc(N2CCOCC2)nc(N2CCOCC2)n1 [ZSTK-474]	300
Cc1ncsc1-c1ccc(CNC(=O)[C@@H]2C[C@@H](O)CN2C(=O)[C@@H](NC(=O)CCCCNCCCONC(=O)c2ccc(F)c(F)c2Nc2ccc(I)cc2F)C(C)(C)C)cc1	3000
Cc1ncsc1-c1ccc(CNC(=O)[C@@H]2C[C@@H](O)CN2C(=O)[C@@H](NC(=O)COCCOCCOCCNCCCONC(=O)c2ccc(F)c(F)c2Nc2ccc(I)cc2F)C(C)(C)C)cc1	1300
O=C1CCC(N2C(=O)c3cccc(NCCOCCOCCOCCOCCOCCNCCCONC(=O)c4ccc(F)c(F)c4Nc4ccc(I)cc4F)c3C2=O)C(=O)N1 (stereo not given)	600
Cc1ncsc1-c1ccc([C@H](C)NC(=O)[C@@H]2C[C@@H](O)CN2C(=O)[C@@H](NC(=O)CCCCCCCCCNCCCONC(=O)c2ccc(F)c(F)c2Nc2ccc(I)cc2F)C(C)(C)C)cc1	240
O=C1CCC(N2C(=O)c3ccc(NCCOCCOCCNCCCONC(=O)c4ccc(F)c(F)c4Nc4ccc(I)cc4F)cc3C2=O)C(=O)N1 (stereo not given)	1100
O=C1CCC(N2C(=O)c3cccc(NCCOCCOCCOCCOCCNCCCONC(=O)c4ccc(F)c(F)c4Nc4ccc(I)cc4F)c3C2=O)C(=O)N1 (stereo not given)	600
Cc1ncsc1-c1ccc(CNC(=O)[C@@H]2C[C@@H](O)CN2C(=O)[C@@H](NC(=O)CCOCCOCCNCCCONC(=O)c2ccc(F)c(F)c2Nc2ccc(I)cc2F)C(C)(C)C)cc1	1600
Cc1ncsc1-c1ccc(CNC(=O)[C@@H]2C[C@@H](O)CN2C(=O)[C@@H](NC(=O)CCCCCCNCCCONC(=O)c2ccc(F)c(F)c2Nc2ccc(I)cc2F)C(C)(C)C)cc1	1400
O=C1CCC(N2C(=O)c3cccc(NCCCCCCNCCCONC(=O)c4ccc(F)c(F)c4Nc4ccc(I)cc4F)c3C2=O)C(=O)N1 (stereo not given)	3800
O=C1CCC(N2C(=O)c3cccc(NCCCCNCCCONC(=O)c4ccc(F)c(F)c4Nc4ccc(I)cc4F)c3C2=O)C(=O)N1 (stereo not given)	1900
O=C1CCC(N2C(=O)c3ccc(NCCOCCOCCOCCNCCCONC(=O)c4ccc(F)c(F)c4Nc4ccc(I)cc4F)cc3C2=O)C(=O)N1 (stereo not given)	1500
Cc1ncsc1-c1ccc(CNC(=O)[C@@H]2C[C@@H](O)CN2C(=O)[C@@H](NC(=O)CCCCCNCCCONC(=O)c2ccc(F)c(F)c2Nc2ccc(I)cc2F)C(C)(C)C)cc1	2100
